Laboratory results as given in ChEMBL document CHEMBL4261490, “Exploring the links between peptoid antibacterial activity and toxicity” (Medchemcomm, 2017).
Converted amounts (≈) assume the structure as drawn. Square brackets hold non-standard residues; d marks the D form. Peptide text beside a SMILES is read from it. Gly(N-2-aminoethyl) = NCCNCC(=O)O; Nspe = C[C@H](NCC(=O)O)c1ccccc1; Nphe = O=C(O)CNCc1ccccc1; Nlys = NCCCCNCC(=O)O

What was measured:
[1] = Selectivity index, ratio of ED50 for human HaCaT cells to MIC for Escherichia coli K-12 W3110 ATCC 27325; format: toxicity; details: read-out: Selectivity Index
[2] = Cytotoxicity against human HepG2 cells assessed as reduction in cell viability pretreated for 1 hr followed by DMEM addition measured after 24 hrs by alamar blue assay; format: cell-based; details: read-out: ED50
Outline: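 HepG2 cells are kept in DMEM high glucose with 10% heat-inactivated FBS and 1% P/S at 37 °C, 5% CO2, and seeded at 2x10^4 cells/well one day ahead. They are exposed to compounds (100 to 3 µM, from 5 mM DMSO stocks) in 50 µL for 1 h. Medium is then added and cells incubated 24 h. alamarBlue is read after 2 h (Ex 560/Em 600). Triplicate on ≥2 occasions; ED50 from dose-response; DMSO negative control.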

Pseudomonas aeruginosa = assay: Antibacterial activity against Pseudomonas aeruginosa PAO1 ATCC 15692 incubated for 16 hrs under shaking condition; format: functional; details: PAO1 ATCC 15692, 16 h
Outline: (§1)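 Broth microdilution (Andrews method) in Iso-sensitest broth. Overnight cultures are adjusted to A650 0.07 (0.5 McFarland) and diluted ten-fold. Compounds come from 5 mM DMSO stocks, 2-fold serially diluted, final 2–100 μM in a 1:1 inoculum:compound mix. Incubation is 37 °C for 16 h with shaking. MIC is the lowest concentration giving complete growth inhibition, read by absorbance; triplicate.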

[3] = Cytotoxicity against human HaCaT cells assessed as reduction in cell viability pretreated for 1 hr followed by DMEM addition measured after 24 hrs by alamar blue assay; format: cell-based; details: read-out: ED50
Outline: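 HaCaT keratinocytes are grown in DMEM high glucose with 10% FBS and 1% P/S and seeded at 2x10^4 cells/well 24 h before treatment. Compound dilution series run 2–100 µM (5 mM DMSO stocks) in 50 µL for 1 h, then medium is added for 24 h at 37 °C, 5% CO2. alamarBlue is read after 1 h (Ex 540/Em 620). Triplicate, ≥2 occasions; ED50 from dose-response; amphotericin B positive control.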

Staphylococcus aureus = assay: Antibacterial activity against Staphylococcus aureus 3R7089 strain Oxford/ATCC 9144 incubated for 16 hrs under shaking condition; format: functional; details: 3R7089 strain Oxford/ATCC 9144, 16 h; outline: as §1
[4] = Selectivity index, ratio of ED50 for human HepG2 cells to MIC for Staphylococcus epidermidis clinical isolate; format: toxicity; details: read-out: Selectivity Index
[5] = Selectivity index, ratio of ED50 for human HepG2 cells to MIC for Pseudomonas aeruginosa PAO1 ATCC 15692; format: toxicity; details: read-out: Selectivity Index
[6] = Selectivity index, ratio of ED50 for human HepG2 cells to MIC for Staphylococcus aureus 3R7089 strain Oxford/ATCC 9144; format: toxicity; details: read-out: Selectivity Index
[7] = Selectivity index, ratio of ED50 for human HaCaT cells to MIC for Staphylococcus aureus 3R7089 strain Oxford/ATCC 9144; format: toxicity; details: read-out: Selectivity Index
Escherichia coli = assay: Antibacterial activity against Escherichia coli K-12 W3110 ATCC 27325 incubated for 16 hrs under shaking condition; format: functional; details: K-12 substr. W3110 ATCC 27325, 16 h; outline: as §1
[8] = Selectivity index, ratio of ED50 for human HaCaT cells to MIC for Staphylococcus epidermidis clinical isolate; format: toxicity; details: read-out: Selectivity Index
[9] = Selectivity index, ratio of ED50 for human HaCaT cells to MIC for Pseudomonas aeruginosa PAO1 ATCC 15692; format: toxicity; details: read-out: Selectivity Index
[10] = system: Staphylococcus epidermidis; assay: Antibacterial activity against Staphylococcus epidermidis clinical isolate incubated for 16 hrs under shaking condition; format: functional; outline: as §1
[11] = Selectivity index, ratio of ED50 for human HepG2 cells to MIC for Escherichia coli K-12 W3110 ATCC 27325; format: toxicity; details: read-out: Selectivity Index
[12] = Cytotoxicity against mouse NIH/3T3 cells by MTS assay; format: cell-based, NIH3T3; details: read-out: ID50 (the source's name)
[13] = Hemolytic activity against human erythrocytes measured after 1 hr; format: ADME, cell-based, Erythrocyte; details: read-out: HD50

| Compound | selectivity ratio [1] | CC50 at 24 h [2] [µM] | MIC (Pseudomonas aeruginosa) [µM] | CC50 at 24 h [3] [µM] | MIC (Staphylococcus aureus) [µM] | selectivity ratio [4] | selectivity ratio [5] | selectivity ratio [6] | selectivity ratio [7] | MIC (Escherichia coli) [µM] | selectivity ratio [8] | selectivity ratio [9] | MIC [10] [µM] | selectivity ratio [11] | CC50 [12] [µM] | HC50 at 1 h [13] [µM] |
| --- | --- | --- | --- | --- | --- | --- | --- | --- | --- | --- | --- | --- | --- | --- | --- | --- |
| C[C@@H](c1ccccc1)N(CC(N)=O)C(=O)CN(C(=O)CN(CCN)C(=O)CN(C(=O)CN(C(=O)CNCCN)[C@@H](C)c1ccccc1)[C@@H](C)c1ccccc1)[C@@H](C)c1ccccc1 | 1 | > 100 | > 100 | > 100 | > 100 | 1 | 1 | 1 | 1 | > 100 | 1 | 1 | > 100 | 1 | – | – |
| N=C(N)NCCCCNCC(=O)N(CC(=O)N(CC(=O)N(CCCCNC(=N)N)CC(=O)N(CC(=O)N(CC(=O)N(CCCCNC(=N)N)CC(=O)N(CC(=O)N(CC(=O)N(CCCCNC(=N)N)CC(=O)N(CC(=O)N(CC(N)=O)Cc1cccc(F)c1)Cc1cccc(F)c1)Cc1cccc(F)c1)Cc1cccc(F)c1)Cc1cccc(F)c1)Cc1cccc(F)c1)Cc1cccc(F)c1)Cc1cccc(F)c1 | 2 | 21 | 13 (≈ 26.3 µg/mL) | 28 | 2 (≈ 4.04 µg/mL) | 11 | 2 | 11 | 14 | 13 (≈ 26.3 µg/mL) | 14 | 2 | 2 (≈ 4.04 µg/mL) | 2 | – | – |
| NCCNCC(=O)N(CC(=O)N(CC(=O)N(CCN)CC(=O)N(CC(=O)N(CC(N)=O)Cc1ccccc1)Cc1ccccc1)Cc1ccccc1)Cc1ccccc1 (H-[Gly(N-2-aminoethyl)][Nphe][Nphe][Gly(N-2-aminoethyl)][Nphe][Nphe]-NH2) | 1 | > 100 | > 100 | > 100 | > 100 | 1 | 1 | 1 | 1 | > 100 | 1 | 1 | > 100 | 1 | – | – |
| NCCCCNCC(=O)N(CC(=O)N(CC(=O)N(CCCCN)CC(=O)N(CC(=O)N(CC(N)=O)Cc1ccccc1)Cc1ccccc1)Cc1ccccc1)Cc1ccccc1 (H-[Nlys][Nphe][Nphe][Nlys][Nphe][Nphe]-NH2) | 1 | > 100 | > 100 | > 100 | > 100 | 1 | 1 | 1 | 1 | > 100 | 1 | 1 | > 100 | 1 | – | – |
| C[C@@H](c1ccccc1)N(CC(N)=O)C(=O)CN(C(=O)CN(CCCCN)C(=O)CN(C(=O)CN(C(=O)CN(CCCCN)C(=O)CN(C(=O)CN(C(=O)CN(CCCCN)C(=O)CN(C(=O)CN(C(=O)CNCCCCN)[C@@H](C)c1ccccc1)[C@@H](C)c1ccccc1)[C@@H](C)c1ccccc1)[C@@H](C)c1ccccc1)[C@@H](C)c1ccccc1)[C@@H](C)c1ccccc1)[C@@H](C)c1ccccc1 (H-[Nlys][Nspe][Nspe][Nlys][Nspe][Nspe][Nlys][Nspe][Nspe][Nlys][Nspe][Nspe]-NH2) | – | – | – | – | – | – | – | 15 | 10 | – | – | – | – | – | 5.1 | 100 |
| CC(c1ccccc1)N(CC(=O)N(CCCCN)CC(=O)N(CC(=O)N(CC(=O)N(CCCCN)CC(=O)N(CC(=O)N(CC(N)=O)[C@@H](C)c1ccccc1)[C@@H](C)c1ccccc1)Cc1ccc(F)cc1)Cc1ccc(F)cc1)C(=O)CN(C(=O)CN(CCCCN)C(=O)CN(Cc1ccc(F)cc1)C(=O)CN(Cc1ccc(F)cc1)C(=O)CNCCCCN)[C@@H](C)c1ccccc1 (single isomer, unassigned) | 13 | 55 | 50 (≈ 91.8 µg/mL) | > 100 | 2 (≈ 3.67 µg/mL) | 55 | – | 28 | 50 | 6 (≈ 11 µg/mL) | 100 | 2 | 1 (≈ 1.84 µg/mL) | 9 | – | – |
